Results on five compounds are retold here after ChEMBL document CHEMBL1144182, “Antimicrobial and cytotoxic arylazoenamines. Part III: antiviral activity of selected classes of arylazoenamines” (Bioorg Med Chem, 2008).

By MIC is commonly meant the least concentration at which growth counts as inhibited. The EC50 is the midpoint of the concentration-response curve. The CC50 is the concentration giving 50% cytotoxicity.

One data set has as its system Candida. The data set can be described thus: Antimicrobial activity against Candida.
A further data set deals with Poliovirus 1. Nature of the data set: Antiviral activity against Sb1 virus infected in Vero76 cells assessed as reduction in virus plaque formation after 4 days by MTT assay. In kind it is functional, organism-based. The note with it: Enterovirus C, Sabin, Vero 76, 96 h. (In general: Tetrazolium dyes change colour on reduction, which living cells bring about.)
Data set [1] can be described thus: Cytotoxicity against mock-infected MDBK cells assessed as reduction in cell viability after 96 hrs by MTT assay. It is filed as cell-based, Bos taurus. Conditions: cattle. The procedure, abridged: (§1)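 Cytotoxicity run in parallel with the antiviral assays. MDBK seeded at 6 × 10^5 and BHK at 1 × 10^6 cells/mL in maintenance medium with or without serial compound dilutions. Incubated 48–96 h at 37 °C, 5% CO2, then viability read by MTT. CC50 is the concentration reducing mock-infected cell viability by 50%.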

The test system of another data set is Vaccinia virus. Nature of the data set: Antiviral activity against VV infected in Vero76 cells assessed as reduction in virus plaque formation after 4 days by MTT assay. In kind it is functional, organism-based. Conditions: Orthopoxvirus vaccinia; Vero 76.
The nature of data set [2]: Cytotoxicity against mock-infected african green monkey Vero76 cells assessed as reduction in cell viability after 96 hrs by MTT assay. In kind it is cell-based, Vero. The note with it: chlorocebus sabaeus.
In data set [3] the test system is Bovine viral diarrhea virus 1. Nature of the data set: Antiviral activity against BVDV infected in MDBK cells assessed as protection against virus-induced cytopathogenicity after 4 days by MTT assay. Conditions: Bovine viral diarrhea virus isolates and strains, 96 h. It is filed as functional, organism-based. The procedure, abridged: (§2)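 MDBK (BVDV) or BHK-21 (YFV) cells were seeded at 3 × 10^4 or 5 × 10^4 cells/well respectively and grown overnight to confluent monolayers at 37 °C in 5% CO2. Monolayers were infected at m.o.i. 0.01 in serum-free medium. After 1 h, MEM Earle's with 1% FCS was added, with or without serial compound dilutions. After 3–4 days at 37 °C, viability was read by MTT. EC50 was taken as 50% protection from virus-induced cytopathogenicity.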
(In general: Damage to the host cells serves as the signal in cytopathic effect assays.)

Data set [4] has as its system Human immunodeficiency virus 1. The data set can be described thus: Antiviral activity against HIV1 infected in MT4 cells assessed as virus-induced cytopathogenicity after 4 days. In kind it is functional, organism-based.
In another data set the test system is Yellow fever virus. Nature of the data set: Antiviral activity against YFV infected in BHK21 cells assessed as protection against virus-induced cytopathogenicity after 4 days by MTT assay. Conditions: BHK-21, 96 h. In kind it is functional, organism-based. The procedure, abridged:
as §2

Data set [5] concerns Mammalian orthoreovirus 1. Nature of the data set: Antiviral activity against Reo virus 1 infected in BHK21 cells assessed as protection against virus-induced cytopathogenicity after 4 days by MTT assay. It is filed as functional, organism-based. Conditions: Mammalian orthoreovirus 1, BHK-21, 96 h.
The test system of another data set is Coxsackievirus B2. Nature of the data set: Antiviral activity against CVB2 infected in Vero76 cells assessed as reduction in virus plaque formation after 4 days by MTT assay. It is filed as functional, organism-based. Conditions: Enterovirus B, Vero 76, 96 h.
Data set [6] is described as follows: Cytotoxicity against mock-infected human MT4 cells assessed as reduction in cell viability after 96 hrs by MTT assay. It is filed as cell-based. In a few lines: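 Exponentially growing MT-4 cells seeded at 1 × 10^5 cells/mL in RPMI-1640 with 10% FCS, penicillin and streptomycin, with or without serial compound dilutions. Incubated at 37 °C, 5% CO2; viability read by MTT after 96 h. CC50 is the concentration reducing mock-infected cell viability by 50%.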

For data set [7], the system named is Respiratory syncytial virus. Nature of the data set: Antiviral activity against RSV infected in Vero76 cells assessed as reduction in virus plaque formation after 4 days by MTT assay. The note with it: human respiratory syncytial virus, Vero 76, 96 h. It is filed as functional, organism-based.
The nature of data set [8]: Cytotoxicity against mock-infected BHK cells assessed as reduction in cell viability after 96 hrs by MTT assay. The note with it: hamster. It is filed as cell-based, Mesocricetus auratus. In a few lines:
as §1

The subject of data set [9] is Vesicular stomatitis virus. Nature of the data set: Antiviral activity against VSV infected in Vero76 cells assessed as reduction in virus plaque formation after 4 days by MTT assay. It is filed as functional, organism-based. Conditions: Vero 76.
A further data set concerns Pseudomonas aeruginosa. Nature of the data set: Antimicrobial activity against Pseudomonas aeruginosa. In kind it is functional.

≈ marks a conversion by molar mass, not a printed value. Calls of active or inactive are those of the source. No rule for the calls is given here.

Consider `Clc1ccc(COC(Cn2ccnc2)c2ccc(Cl)cc2Cl)c(Cl)c1.O=[N+]([O-])O` (stereo unspecified) [MICONAZOLE NITRATE], for which the MIC against Candida was 0.25 µg/mL.

Consider `CN1C=C(/N=N/c2ccc(Br)cc2)CCC1`, for which the 50% effective concentration (EC50) was over 100 µM with Poliovirus 1; 60 µM in data set [3]; 100 µM with Yellow fever virus; 76 µM in data set [5]; over 100 µM in the data set on Coxsackievirus B2; 18 µM in [7]. For the same compound, the 50% cytotoxic concentration (CC50) at 96 h in data set [1] was over 100 µM; in data set [2] it was 100 µM; in data set [6] it was 83 µM; in data set [8], over 100 µM. The result (in the data set on Vaccinia virus; in [4]; in data set [9]) was inactive.

Take `CN1C=C(/N=N/c2ccc(Cl)cc2)CCC1`: the concentration for a half-maximal effect (EC50) is 8 µM with Poliovirus 1; over 58 µM in [3]; over 100 µM in the data set on Yellow fever virus; 32 µM in data set [5]; 5 µM in the data set on Coxsackievirus B2; 20 µM in data set [7]. In addition, the CC50 at 96 h is 58 µM in data set [1], 90 µM in data set [2], over 100 µM in [6] and over 100 µM in [8]. For the same compound, the outcome (with Vaccinia virus; in data set [4]; in [9]) was inactive.

`Fc1ccc(/N=N\C2=C3CCCCN3CCC2)cc1`: the EC50 is over 100 µM with Poliovirus 1; over 56 µM in [3]; 100 µM with Yellow fever virus; 34 µM in [5]; 27 µM in the data set on Coxsackievirus B2; over 100 µM in data set [7]. For the same compound, the CC50 at 96 h in [1] is 56 µM; in data set [2] it was over 100 µM; in data set [6] it was 94 µM; in [8], over 100 µM. Besides, the outcome (in the data set with Vaccinia virus; in data set [4]; in data set [9]) was inactive.

For the compound `CCn1cc(C(=O)O)c(=O)c2cc(F)c(N3CCNCC3)cc21` [NORFLOXACIN], in the data set with Pseudomonas aeruginosa, the MIC was 4 µg/mL (≈ 12.5 µM).
